Data on ten compounds can be found in ChEMBL document CHEMBL4765302, “Design, synthesis and biological evaluation of novel histone deacetylase1/2 (HDAC1/2) and cyclin-dependent Kinase2 (CDK2) dual inhibitors against malignant cancer” (Eur J Med Chem, 2020).

The inhibition is the drop in the measured response relative to a control, in per cent. In general, IC50 refers to the concentration that inhibits the measured activity by half.

For assay [1], the system named is HepG2. Description: Antiproliferative activity against human HepG2 cells assessed as reduction in cell growth at 2 uM incubated for 72 hrs by CCK-8 assay relative to control. The class given is functional. A general note: Tetrazolium assays rely on reduction of a dye to a coloured formazan, in cell work by metabolically active cells.
Assay [2] deals with NCI-H460. Description: Antiproliferative activity against human H460 cells assessed as reduction in cell growth at 8 uM incubated for 72 hrs by CCK-8 assay relative to control. The class given is functional.
For assay [3], the system named is HCT-116. The assay can be described thus: Antiproliferative activity against human HCT-116 cells assessed as reduction in cell growth at 8 uM incubated for 72 hrs by CCK-8 assay relative to control. The class given is functional.
In assay [4] the test system is HCT-116. The assay can be described thus: Antiproliferative activity against human HCT-116 cells assessed as reduction in cell growth at 2 uM incubated for 72 hrs by CCK-8 assay relative to control. It counts as functional.
The target of assay [5] is Histone deacetylase 1 (Homo sapiens, UniProt Q13547). Description: Inhibition of recombinant human HDAC1 at 10 uM using SIRT1 as substrate incubated for 10 mins followed by substrate addition and measured after 30 mins by fluorescence based assay relative to control. The settings on record: time 40.0 min. The gist of the method:
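Enzyme inhibition of HDAC1 measured at a single concentration of 10 µM, tested alongside the cell-growth screen.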

Assay [6] concerns HepG2. Description: Antiproliferative activity against human HepG2 cells assessed as reduction in cell growth at 8 uM incubated for 72 hrs by CCK-8 assay relative to control. The class given is functional.
Assay [7] has as its system NCI-H460. The assay can be described thus: Antiproliferative activity against human H460 cells assessed as reduction in cell growth at 2 uM incubated for 72 hrs by CCK-8 assay relative to control. The class given is functional.
Assay [8] relates to HCT-116. Description: Antiproliferative activity against human HCT-116 cells assessed as reduction in cell growth incubated for 72 hrs by CCK-8 assay. As to conditions: HCT-116, 72 h. It counts as functional, cell-based. The gist of the method: (§1)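 IC50 by CCK-8 assay across five solid-tumour lines (HCT116, HepG2, H460, HeLa, A375). Run only for compounds chosen after the single-concentration screen, with CS055 and roscovitine as references.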

Assay [9] has as its system HeLa. Description: Antiproliferative activity against human HeLa cells assessed as reduction in cell growth incubated for 72 hrs by CCK-8 assay. It counts as functional, cell-based. A digest of the protocol:
as §1

Assay [10] relates to NCI-H460. The assay can be described thus: Antiproliferative activity against human NCI-H460 cells assessed as reduction in cell growth incubated for 72 hrs by CCK-8 assay. It counts as functional, cell-based. As to conditions: NCI-H460, 72 h. The gist of the method:
as §1

Assay [11] has as its system A-375. The assay can be described thus: Antiproliferative activity against human A-375 cells assessed as reduction in cell growth incubated for 72 hrs by CCK-8 assay. The class given is functional, cell-based. As to conditions: A-375, 72 h. A digest of the protocol:
as §1

For assay [12], the system named is HepG2. Description: Antiproliferative activity against human HepG2 cells assessed as reduction in cell growth incubated for 72 hrs by CCK-8 assay. As to conditions: HepG2, 72 h. The class given is functional, cell-based. A digest of the protocol:
as §1

Histone deacetylase 1, sequence (Q13547 whole entry): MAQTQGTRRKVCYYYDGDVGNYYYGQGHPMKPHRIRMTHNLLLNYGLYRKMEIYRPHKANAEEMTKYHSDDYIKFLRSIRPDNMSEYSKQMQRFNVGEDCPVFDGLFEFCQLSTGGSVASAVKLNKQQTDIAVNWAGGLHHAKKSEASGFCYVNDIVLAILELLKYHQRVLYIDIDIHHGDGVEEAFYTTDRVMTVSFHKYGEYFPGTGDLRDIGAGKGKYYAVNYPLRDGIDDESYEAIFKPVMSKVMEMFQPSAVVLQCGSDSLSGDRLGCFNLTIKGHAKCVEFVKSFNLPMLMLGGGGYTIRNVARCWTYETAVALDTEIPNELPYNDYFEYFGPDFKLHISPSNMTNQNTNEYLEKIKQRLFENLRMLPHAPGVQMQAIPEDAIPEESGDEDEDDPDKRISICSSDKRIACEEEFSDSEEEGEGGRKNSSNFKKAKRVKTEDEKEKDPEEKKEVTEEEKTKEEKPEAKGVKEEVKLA

For the compound `Nc1ccccc1NC(=O)c1ccc(Cn2cnc3c(Nc4cccc(OC(F)(F)F)c4)nc(Cl)nc32)cc1`, the inhibition at 2 µM in assay [1] stood at 1.88%; in assay [4], 1.6%; in [7] it was 47.7%. For the same compound, the inhibition at 8 µM in [2] was determined as 62.4%; in [3], 46.6%; in assay [6] it was 31.2%. The inhibition in assay [5] is 37.4%.

Consider `Nc1ccccc1NC(=O)/C=C/c1ccc(Cn2cnc3c(Nc4ccccc4)nc(Cl)nc32)cc1`, for which the figures for the inhibition at 2 µM in [1], in assay [4] and in assay [7] were 16.4%, 7.75% and 2.05%, respectively. Further, the figures for the inhibition at 8 µM in assay [2], in assay [3] and in assay [6] were 28.7%, 30.9% and 41.9%, respectively. Further, the inhibition in assay [5] is 14.8%.

Take `CC1CCN(c2nc(Cl)nc3c2ncn3Cc2ccc(C(=O)Nc3ccccc3N)cc2)CC1`: the figures for the inhibition at 2 µM in assay [1], in [4] and in assay [7] were 1.22%, 70.9% and 11.8%, respectively. In addition, the inhibition at 8 µM came to 40.9% in assay [2], 78.6% in [3] and 65.3% in assay [6]. The half-inhibitory concentration (IC50) in [8] worked out at 0.95 µM; in [9], 4.5 µM; in assay [10], 7.4 µM; in assay [11] it was 4.24 µM; in assay [12] it was 5.18 µM. Also, in [5], the inhibition worked out at 75.3%.

`CCCn1cnc2c(NCc3ccc(C(=O)Nc4ccccc4N)cc3)nc(Cl)nc21`: the inhibition at 2 µM turned out to be 12.4% in [1], 28.5% in [4] and 31% in assay [7]. For the same compound, the inhibition at 8 µM in assay [2] worked out at 39.2%; in assay [3], 29.6%; in [6] it was 14.1%. Moreover, in assay [5], the inhibition was determined as 11.4%.

On to `Nc1ccccc1NC(=O)/C=C/c1ccc(Cn2cnc3c(Nc4cccc(OC(F)(F)F)c4)nc(Cl)nc32)cc1`, for which the inhibition at 2 µM in assay [1] came to 16.2%; in assay [4] it was 2.8%; in assay [7] it was 2.1%. For the same compound, the figures for the inhibition at 8 µM in assay [2], in [3] and in [6] were 66.7%, 5.23% and 37.6%, respectively. Further, in assay [5], the inhibition was found to be 40.3%.

Regarding `CC1CCN(c2nc(Cl)nc3c2ncn3Cc2ccc(/C=C/C(=O)Nc3ccccc3N)cc2)CC1`, the figures for the inhibition at 2 µM in assay [1], in assay [4] and in assay [7] were 8.73%, 4.24% and 8.24%, respectively. The results for the inhibition at 8 µM in assay [2], in assay [3] and in assay [6] were 10.8%, 26.9% and 32.2%, respectively. Also, the inhibition in assay [5] worked out at 4.87%.

As to `Nc1ccccc1NC(=O)/C=C/c1ccc(Cn2cnc3c(N4CCOCC4)nc(Cl)nc32)cc1`, the inhibition at 2 µM in assay [1] is 19%; in [4] it was 17.8%; in [7], 1.24%. For the same compound, the inhibition at 8 µM was 37.9% in assay [2], 55.4% in assay [3] and 40.9% in assay [6]. Moreover, the inhibition in assay [5] came to 25.7%.

In the case of `Nc1ccccc1NC(=O)/C=C/c1ccc(Cn2cnc3c(NC4CCCCC4)nc(Cl)nc32)cc1`, the results for the inhibition at 2 µM in [1], in assay [4] and in [7] were 3.83%, 3.34% and 8.09%, respectively. Also, the values for the inhibition at 8 µM in assay [2], in assay [3] and in assay [6] were 24.9%, 18.7% and 42.6%, respectively. Moreover, in [5], the inhibition is 28.2%.

Consider `Nc1ccccc1NC(=O)c1ccc(CNc2nc(Cl)nc3c2ncn3C2CCCC2)cc1`, for which the values for the inhibition at 2 µM in [1] and in assay [4] were 54.7% and 75.6%, respectively. The inhibition at 8 µM in [2] came out at 57.4%; in [3], 80.6%; in assay [6] it was 74.9%. The IC50 came to 0.85 µM in assay [8]; 3.02 µM in assay [9]; 5.78 µM in assay [10]; 2.79 µM in assay [11]; 3.43 µM in assay [12]. Also, the inhibition in [5] was 90.9%.

For `Nc1ccccc1NC(=O)/C=C/c1ccc(Cn2cnc3c(Nc4cccc(Cl)c4)nc(Cl)nc32)cc1`, the inhibition at 2 µM in [1] stood at 35.8%; in assay [4], 12.9%; in assay [7], 7.11%. The values for the inhibition at 8 µM in assay [2], in assay [3] and in assay [6] were 29.4%, 15.8% and 49.3%, respectively. In addition, the inhibition in [5] was 23.6%.
